These results are taken from ChEMBL document CHEMBL4024790 (J Med Chem, 2018).

Data set [1] concerns Rattus norvegicus. Put plainly: Antipsychotic activity in Long Evans rat at 0.32 to 3.2 mg/kg, sc by conditioned avoidance responding assay. The class given is functional, organism-based. The method in brief: (§1)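 Rats dosed SC at 0.32, 1.0 and 3.2 mg/kg; conditioned avoidance responding also run in combination with risperidone 0.032 mg/kg.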
For data set [2], the species on record is Rattus norvegicus. As to the kind of experiment: Toxicity in rat assessed as effect on skeletal muscle up to 1 month by microscopic method. The following applies: in vivo.
For data set [3], the species on record is Mus musculus. Put plainly: Increase in cGMP level in CD-1 mouse brain hippocampus assessed as unbound brain concentration required to show the effect by immunoassay. The format is functional. The method in brief: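 CD-1 mice dosed SC (solution in 20% SBE-β-CD with 2 molar equivalents 1N HCl, 1 mL/kg); euthanized by focused microwave irradiation of brain; cortex, striatum, hippocampus homogenized in 0.5 N HCl, centrifuged; cyclic nucleotides in supernatant by enzyme immunoassay. Unbound brain exposure from satellite animals; dose-response and time-course data combined with linear model; one-way ANOVA with Fisher's PLSD.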

The species entered for data set [4] is Mus musculus. As to the kind of experiment: Increase in cGMP level in CD-1 mouse brain hippocampus by immunoassay. The format is functional. The method in brief: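 CD-1 mice given compound; brains fixed by focused microwave irradiation, and cortex, striatum and hippocampus dissected and homogenized in 0.5 N HCl, then centrifuged. cGMP in the supernatant measured by enzyme immunoassay. Unbound brain concentration taken from satellite animals. Dose-response and time-course data combined, and a linear Cbu–cGMP model fitted. The Cbu E50 is the projected Cbu giving a 50% rise in cGMP. Statistics by one-way ANOVA with Fisher's PLSD, p<0.05.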

For data set [5], the system named is Rattus norvegicus. As to the kind of experiment: Effect on habituated locomotor activity in Long Evans rat at 0.32 to 3.2 mg/kg, sc. The format is ADME, organism-based. To be noted: in vivo. The method in brief: as §1

Activity calls are given as the source filed them. The calls are words filed in the database; no cut-off is given here.

In the case of `Cc1nc(-c2cnn(C)c2-c2ccc(C(F)(F)F)cn2)c2c(N3CCC3)ncnn12` [PF-05180999], the result in data set [1] was inactive. The Activity result in data set [2] is “Toxic”; in data set [4], “Dose-dependent effect”; in data set [5] it was “Non-Toxic”. Also, in data set [3], the fEC50 was determined as 116.3 nM.
